# Test results as given in ChEMBL document CHEMBL4422696, “Fusicoccane Diterpenes from Hypoestes forsskaolii as Heat Shock Protein 90 (Hsp90) Modulators” (J Nat Prod, 2019).
# Active and inactive are the calls of the source. No cut-off for these calls is given here.
# Experiments:
# [1] = system: HeLa; assay: Effect on total AKT expression in human HeLa cells at 20 uM after 48 hrs by Western blot analysis relative to GAPDH (reference value: 1); type: ADME, cell-based
# [2] = system: HeLa; assay: Effect on total Cdc2 expression in human HeLa cells at 10 uM after 48 hrs by Western blot analysis relative to GAPDH (reference value: 1); type: ADME, cell-based
# [3] = biological target: T1, Heat shock protein HSP 90-alpha (Homo sapiens, UniProt P07900); assay: Inhibition of HSP90 alpha in human HeLa cells assessed as effect on EGFR expression at 10 uM after 48 hrs by Western blot analysis relative to GAPDH (reference value: 1); type: cell-based
# [4] = biological target: T1, Heat shock protein HSP 90-alpha; assay: Inhibition of HSP90 alpha in human HeLa cells assessed as effect on HSP70 expression at 10 uM after 48 hrs by Western blot analysis relative to alpha-tubulin (reference value: 1); type: cell-based
# [5] = system: HeLa; assay: Effect on total AKT expression in human HeLa cells at 10 uM after 48 hrs by Western blot analysis relative to GAPDH (reference value: 1); type: ADME, cell-based
# [6] = system: HeLa; assay: Effect on total ERK1 expression in human HeLa cells at 10 uM after 48 hrs by Western blot analysis relative to GAPDH (reference value: 1); type: ADME, cell-based
# [7] = biological target: T1, Heat shock protein HSP 90-alpha; assay: Binding affinity to recombinant human HSP90 alpha by Surface plasmon resonance analysis
# [8] = biological target: T1, Heat shock protein HSP 90-alpha; assay: Inhibition of HSP90 alpha in human HeLa cells assessed as effect on HSP70 expression at 20 uM after 48 hrs by Western blot analysis relative to alpha-tubulin (reference value: 1); type: cell-based
# [9] = biological target: T1, Heat shock protein HSP 90-alpha; assay: Inhibition of HSP90 alpha in human HeLa cells assessed as effect on ERK1 phosphorylation at 10 uM after 48 hrs by Western blot analysis relative to GAPDH (reference value: 1); type: cell-based
# [10] = biological target: T1, Heat shock protein HSP 90-alpha; assay: Inhibition of HSP90 alpha in human HeLa cells assessed as effect on ERK1 phosphorylation at 20 uM after 48 hrs by Western blot analysis relative to GAPDH (reference value: 1); type: cell-based
# [11] = biological target: T1, Heat shock protein HSP 90-alpha; assay: Inhibition of HSP90 alpha in human HeLa cells assessed as effect on Cyclin A expression at 10 uM after 48 hrs by Western blot analysis relative to GAPDH (reference value: 1); type: cell-based
# [12] = system: PBMC; assay: Cytotoxicity against human PBMC up to 100 uM after 48 hrs by trypan blue exclusion assay; type: cell-based
# [13] = biological target: T1, Heat shock protein HSP 90-alpha; assay: Inhibition of HSP90 alpha in human HeLa cells assessed as effect on HSP90 expression at 10 uM after 48 hrs by Western blot analysis relative to alpha-tubulin (reference value: 1); type: cell-based
# [14] = system: HeLa; assay: Effect on total ERK1 expression in human HeLa cells at 20 uM after 48 hrs by Western blot analysis relative to GAPDH (reference value: 1); type: ADME, cell-based
# [15] = biological target: T1, Heat shock protein HSP 90-alpha; assay: Inhibition of HSP90 alpha in human HeLa cells assessed as effect on HSP90 expression at 20 uM after 48 hrs by Western blot analysis relative to alpha-tubulin (reference value: 1); type: cell-based
# [16] = biological target: T1, Heat shock protein HSP 90-alpha; assay: Inhibition of HSP90 alpha in human HeLa cells assessed as effect on CDC2/p34 phosphorylation at Thr161 residue at 10 uM after 48 hrs by Western blot analysis relative to GAPDH (reference value: 1); type: cell-based
# [17] = biological target: T1, Heat shock protein HSP 90-alpha; assay: Inhibition of HSP90 alpha in human HeLa cells assessed as effect on AKT phosphorylation at 10 uM after 48 hrs by Western blot analysis relative to GAPDH (reference value: 1); type: cell-based
# [18] = biological target: T1, Heat shock protein HSP 90-alpha; assay: Inhibition of HSP90 alpha in human HeLa cells assessed as effect on CDC2/p34 phosphorylation at Thr161 residue at 20 uM after 48 hrs by Western blot analysis relative to GAPDH (reference value: 1); type: cell-based
# [19] = system: HeLa; assay: Antiproliferative activity against human HeLa cells after 48 hrs by MTT assay; type: functional, cell-based
# In short: (§1)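 Cells grown in DMEM (HeLa) or RPMI 1640 (Jurkat) with 10% FBS at 37 °C and 5% CO2. Seeded at 1 × 10^4 cells/well the day before, then exposed 48 h to 10−150 μM compound (final DMSO ≤0.15% v/v), with vehicle and etoposide controls. MTT read at 550 nm; IC50 from dose–response curves versus controls; mean ± SD, ≥3 experiments in duplicate.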
# [20] = biological target: T1, Heat shock protein HSP 90-alpha; assay: Inhibition of HSP90 alpha in human HeLa cells assessed as effect on EGFR expression at 20 uM after 48 hrs by Western blot analysis relative to GAPDH (reference value: 1); type: cell-based
# [21] = system: HeLa; assay: Cell cycle arrest in human HeLa cells assessed as accumulation at G2/M phase at 10 to 20 uM after 48 hrs by propidium iodide staining based flow cytometry; type: functional
# In short: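 HeLa cells in DMEM with 10% FBS at 37 °C, 5% CO2, exposed to 10 or 20 μM for 48 h, DMSO vehicle (final ≤0.15%). Permeabilized cells stained with propidium iodide and analyzed by flow cytometry, 5000 events per sample. Percentages in hypodiploid, G0/G1, S and G2/M are given minus control values. Mean ± SD of three experiments run in duplicate.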
# [22] = system: HeLa; assay: Effect on total Cdc2 expression in human HeLa cells at 20 uM after 48 hrs by Western blot analysis relative to GAPDH (reference value: 1); type: ADME, cell-based
# [23] = system: Jurkat; assay: Antiproliferative activity against human Jurkat cells after 48 hrs by MTT assay; type: functional, cell-based; in short: as §1
# [24] = biological target: T1, Heat shock protein HSP 90-alpha; assay: Inhibition of HSP90 alpha in human HeLa cells assessed as effect on Cyclin A expression at 20 uM after 48 hrs by Western blot analysis relative to GAPDH (reference value: 1); type: cell-based
structure (smiles),measurement,setting,value
CC1=C2C[C@]3(C)C(=O)C[C@@H](C(C)(C)O)[C@H]3C/C=C(/C)[C@@H]2CC1=O,fold change (FC),[1],1
same,fold change (FC),[2],1.8
same,fold change (FC),[3],1.3
same,fold change (FC),[4],1
same,fold change (FC),[5],1
same,fold change (FC),[6],1.2
same,Kd,[7]; read-out: Kd,0.0153 µM
same,fold change (FC),[8],0.8
same,fold change (FC),[9],0.5
same,fold change (FC),[10],0.3
same,fold change (FC),[11],1
same,Activity,[12],Non-Toxic
same,fold change (FC),[13],1.4
same,fold change (FC),[14],1.2
same,fold change (FC),[15],1.3
same,fold change (FC),[16],0.2
same,fold change (FC),[17],0.3
same,fold change (FC),[18],0.1
same,IC50,[19],> 20 µM
same,fold change (FC),[20],1.4
same,Activity,[21],Active
same,fold change (FC),[22],1.5
same,IC50,[23],> 20 µM
same,fold change (FC),[24],1.2
C/C1=C/C[C@@H]2[C@H](C(C)C)CC(=O)[C@@]2(C)/C=C2/C(C)CCC12 (stereo partly specified),Kd,[7]; read-out: Kd,0.0205 µM
same,IC50,[19],> 20 µM
same,IC50,[23],> 20 µM
C=C1CC[C@H]2/C(C)=C\C[C@@H]3[C@H](C(C)C)CC(=O)[C@@]3(C)C[C@@H]12,Kd,[7]; read-out: Kd,0.401 µM
same,IC50,[19],> 20 µM
same,IC50,[23],> 20 µM
CC1=C2C[C@]3(C)C(=O)C=C(C(C)C)[C@H]3C[C@H]3O[C@@]3(C)[C@@H]2CC1=O,Kd,[7],Not Active
same,IC50,[19],> 20 µM
same,IC50,[23],> 20 µM
CC1=C2C[C@]3(C)C(=O)C=C(C(C)C)[C@H]3C/C=C(/C)[C@@H]2CC1=O,Kd,[7]; read-out: Kd,1.74 µM
same,IC50,[19],> 20 µM
same,IC50,[23],> 20 µM
C/C1=C/C[C@@H]2[C@H](C(C)C)CC[C@@]2(C)CC23OC2(C)CC[C@@H]13 (stereo partly specified),Kd,[7],Not Active
same,IC50,[19],> 20 µM
same,IC50,[23],> 20 µM
CC1=C2C[C@]3(C)C(=O)C=C(C(C)C)C3CC(O)/C(C)=C\2CC1=O (stereo partly specified),Kd,[7],Not Active
same,IC50,[19],> 20 µM
same,IC50,[23],> 20 µM
CC1=CCC23OC4(C[C@]2(C)C(=O)C=C3C(C)C)[C@H](C)C(=O)C[C@@H]14 (stereo partly specified),Kd,[7]; read-out: Kd,0.217 µM
same,IC50,[19],> 20 µM
same,IC50,[23],> 20 µM
CC(=O)O[C@H]1C[C@@](O)(C(C)C)[C@H]2C/C=C(/C)[C@@H]3CC(=O)C(C)=C3C[C@]12C,Kd,[7],Not Active
same,IC50,[19],> 20 µM
same,IC50,[23],> 20 µM
CC(C)[C@@H]1CC(=O)[C@@]2(C)/C=C3\C(CC[C@@]3(C)O)[C@]3(C)O[C@@H]3CC12 (stereo partly specified),Kd,[7]; read-out: Kd,0.045 µM
same,IC50,[19],> 20 µM
same,IC50,[23],> 20 µM
CC1=C2C[C@]3(C)C(=O)C[C@@H](C(C)C)[C@H]3C/C=C(/C)[C@@H]2CC1=O [HYPOESTENONE],Kd,[7]; read-out: Kd,1 µM
same,IC50,[19],> 20 µM
same,IC50,[23],> 20 µM
CC1=C2C[C@@]3(C)O[C@@](C)([C@@H]2CC1=O)[C@H]1CC(=O)[C@@](C(C)C)(CC3=O)O1,Kd,[7]; read-out: Kd,0.12 µM
same,IC50,[19],> 20 µM
same,IC50,[23],> 20 µM
CC1=C2C[C@]3(C)C(=O)C[C@@H](C(C)C)[C@H]3C[C@H]3O[C@@]3(C)[C@@H]2CC1=O,Kd,[7],Not Active
same,IC50,[19],> 20 µM
same,IC50,[23],> 20 µM
CC1=C2C[C@]3(C)CC[C@@H](C(C)C)[C@H]3C/C=C(/C)[C@@H]2CC1=O,Kd,[7]; read-out: Kd,0.028 µM
same,IC50,[19],> 20 µM
same,IC50,[23],> 20 µM
C=C1CC[C@@H]2[C@H]1C[C@]1(C)CC[C@@H](C(C)C)[C@H]1C[C@H]1O[C@@]21C,Kd,[7]; read-out: Kd,0.13 µM
same,IC50,[19],> 20 µM
same,IC50,[23],> 20 µM
